Data on twelve compounds can be found in ChEMBL document CHEMBL4699622, “Structural and Functional Study of the Klebsiella pneumoniae VapBC Toxin-Antitoxin System, Including the Development of an Inhibitor That Activates VapC” (J Med Chem, 2020).

The IC50 is the concentration that inhibits the measured activity by half. By Kd is commonly meant the equilibrium constant for the complex coming apart. Low values mean higher affinity, high ones lower affinity.

The structures appear in SMILES notation. The source made the active and inactive calls. No cut-off for these calls is given here. Residues, ends and D or L forms follow the SMILES beside them.

Test [1] has as its system Klebsiella pneumoniae. In words: Inhibition of Klebsiella pneumoniae MGH78578 N-terminal His6-tagged VapB/C expressed in Escherichia coli BL21(DE3) protein-protein interaction assessed as activation of VapC-mediated RNAase activity at 100 uM measured after 1 hr using fluorophore-labelled RNA by spectrofluorimetric method. A digest of the protocol: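 Peptide (100 μM) was added to purified VapBC complex (10 μM), pretreated with 10 mM EDTA and then 10 mM Mg²⁺. The reaction used 40 U RNase inhibitor, 20 mM HEPES pH 7.5, 400 mM NaCl and 5 pM final fluorophore/quencher RNA. RFU from released VapC was read over 1 h at ex 490/em 520 nm. Mean of three independent replicates ± SD.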

Test [2] deals with Klebsiella pneumoniae. In words: Binding affinity to Klebsiella pneumoniae MGH78578 N-terminal His6-tagged VapC expressed in Escherichia coli BL21(DE3) assessed as increase in RNAase activity measured after 1 hr using fluorophore-labelled RNA by spectrofluorimetric method. A digest of the protocol:
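Free VapC (10 μM) was stripped of metals with 10 mM EDTA, then exchanged into purification buffer with 10 mM Mg²⁺. It was incubated without the VapB partner, with 40 U RNase inhibitor, in 20 mM HEPES pH 7.5 and 400 mM NaCl with quenched fluorophore-labelled RNA (5 pM final). Fluorescence was followed for 1 h at ex 490/em 520 nm.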

Test [3] in a line: Inhibition of Klebsiella pneumoniae MGH78578 N-terminal His6-tagged VapB/C expressed in Escherichia coli BL21(DE3) protein-protein interaction assessed as activation of VapC-mediated RNAase activity measured after 1 hr using fluorophore-labelled RNA by spectrofluorimetric method. A digest of the protocol:
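Small molecule (1, 3.16 and 10 μM) was added to 10 μM VapBC complex. The complex was EDTA-stripped and Mg²⁺-reloaded, with 40 U RNase inhibitor, in 20 mM HEPES pH 7.5 and 400 mM NaCl with 5 pM final quenched RNA. RNase fluorescence was monitored for 1 h at ex 490/em 520 nm. Activity was expressed relative to free VapC. Screening was done in triplicate.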

Test [4] is described as follows: Binding affinity to Klebsiella pneumoniae MGH78578 N-terminal His6-tagged VapC expressed in Escherichia coli BL21(DE3) by isothermal titration calorimetry. The gist of the method:
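Isothermal titration calorimetry was run at 25 °C with VapC, quantified by A280. Background was subtracted and the data were fitted to a single-site binding model.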
A general note: ITC needs no label: the signal is the heat of the interaction.

As to `CC[C@H](C)[C@H](NC(=O)[C@H](CC(C)C)NC(=O)[C@@H](NC(=O)[C@H](CC(N)=O)NC(=O)[C@@H](N)[C@@H](C)O)[C@@H](C)CC)C(=O)N[C@@H](CC(=O)O)C(=O)N[C@@H](CC(C)C)C(=O)N[C@@H](Cc1ccccc1)C(=O)O` (H-TNILIDLF-OH), the inhibition result in test [1] is “Active”.
Consider `CSCC[C@H](NC(=O)CN)C(=O)N[C@@H](CCC(=O)O)C(=O)N[C@@H](Cc1ccc(O)cc1)C(=O)N[C@@H](CCC(N)=O)C(=O)N[C@@H](CCCNC(=N)N)C(=O)N[C@@H](CCC(N)=O)C(=O)N[C@@H](CC(C)C)C(=O)N[C@@H](CCCNC(=N)N)C(=O)N[C@@H](CCCCN)C(=O)O` (H-GMEYQRQLRK-OH), for which the result in test [2] was Active.
Still for that read-out and setting: the value for `CSCC[C@H](NC(=O)CN)C(=O)N[C@@H](CCC(=O)O)C(=O)N[C@@H](C)C(=O)N[C@@H](C)C(=O)N[C@@H](CCCNC(=N)N)C(=O)N[C@@H](CCC(N)=O)C(=O)N[C@@H](CC(C)C)C(=O)O` (H-GMEAARQL-OH) was “Active”.
For `NC(=O)NC(=O)CCN1CCC(C(=O)c2ccc(O)cc2)CC1`, the outcome in test [2] was inactive. Besides, in test [3], the IC50 is 420 nM. In test [4], this compound registered a Kd of 22 nM.
For the compound `CC[C@H](C)[C@H](NC(=O)[C@H](CC(C)C)NC(=O)[C@@H](NC(=O)[C@H](CC(N)=O)NC(=O)[C@@H](NC(=O)[C@@H](N)CC(=O)O)[C@@H](C)O)[C@@H](C)CC)C(=O)N[C@@H](CC(=O)O)C(=O)N[C@@H](CC(C)C)C(=O)N[C@@H](Cc1ccccc1)C(=O)O` (H-DTNILIDLF-OH), the inhibition entry in test [1] was “Active”.
For `CSCC[C@H](NC(=O)CN)C(=O)N[C@@H](CCC(=O)O)C(=O)N[C@@H](Cc1ccc(O)cc1)C(=O)N[C@@H](CCC(N)=O)C(=O)N[C@@H](CCCNC(=N)N)C(=O)N[C@@H](CCC(N)=O)C(=O)N[C@@H](CC(C)C)C(=O)O` (H-GMEYQRQL-OH), in test [2], the outcome was Active. For the same compound, the inhibition entry in test [1] is “Active”. The compound also registered a dissociation constant Kd in test [4] of 110 nM.
With `CC[C@H](C)[C@H](NC(=O)[C@H](CC(C)C)NC(=O)[C@@H](NC(=O)[C@H](CC(N)=O)NC(=O)[C@@H](N)[C@@H](C)O)[C@@H](C)CC)C(=O)N[C@@H](CC(=O)O)C(=O)N[C@@H](CC(C)C)C(=O)N[C@@H](Cc1ccccc1)C(=O)N[C@@H](CO)C(=O)O` (H-TNILIDLFS-OH), in test [1], the inhibition result was “Active”.
On to `CC[C@H](C)[C@H](NC(=O)[C@H](CC(C)C)NC(=O)[C@@H](NC(=O)[C@H](CC(N)=O)NC(=O)[C@@H](NC(=O)[C@@H](N)CC(=O)O)[C@@H](C)O)[C@@H](C)CC)C(=O)N[C@@H](CC(=O)O)C(=O)N[C@@H](CC(C)C)C(=O)N[C@@H](Cc1ccccc1)C(=O)N[C@@H](CO)C(=O)O` (H-DTNILIDLFS-OH), for which the inhibition entry in test [1] is “Active”.
`CSCC[C@H](NC(=O)CN)C(=O)N[C@@H](CCC(=O)O)C(=O)N[C@@H](Cc1ccc(O)cc1)C(=O)N[C@@H](C)C(=O)N[C@@H](CCCNC(=N)N)C(=O)N[C@@H](CCC(N)=O)C(=O)N[C@@H](CC(C)C)C(=O)O` (H-GMEYARQL-OH): the result in test [2] was Active. Also, the inhibition entry in test [1] is “Active”. In test [4], the Kd was 150 nM.
As to `CSCC[C@H](NC(=O)CN)C(=O)N[C@@H](CCC(=O)O)C(=O)N[C@@H](C)C(=O)N[C@@H](CCC(N)=O)C(=O)N[C@@H](CCCNC(=N)N)C(=O)N[C@@H](CCC(N)=O)C(=O)N[C@@H](CC(C)C)C(=O)O` (H-GMEAQRQL-OH), in test [2], the result was Active. Besides, the inhibition entry in test [1] is “Active”. The same compound showed a Kd in test [4] of 170 nM.
In the case of `CSCC[C@H](NC(=O)CN)C(=O)N[C@@H](CCC(=O)O)C(=O)N[C@@H](Cc1ccc(O)cc1)C(=O)N[C@@H](CCC(N)=O)C(=O)N[C@@H](CCCNC(=N)N)C(=O)N[C@@H](CCC(N)=O)C(=O)N[C@@H](CC(C)C)C(=O)N[C@@H](CCCNC(=N)N)C(=O)O` (H-GMEYQRQLR-OH), the outcome in test [2] was Active.
Consider `CCC1Oc2cc(S(=O)(=O)N3CCCC(C(=O)Nc4ccc(F)cc4)C3)c(C)cc2NC1=O` (configuration not stated), for which the outcome in test [2] was inactive. The IC50 in test [3] was found to be 400 nM. The compound also returned a Kd in test [4] of 22 nM.
